# Screens: PubChem BioAssay, several laboratories
# Rows were chosen to be rich in hits. Some 1.9% of all compounds tested hit in one or more screens of this group.
# procasp7 counter: procaspase-7 activators, primary screen, counter-screen for procaspase-3 activator project, biochemical, absorbance, HTS, human | Caspase-7 (Homo sapiens), P55210 | recombinant procaspase-7, Ac-DEVD-pNA absorbance 405 nm; D23A/D198A/D206A triple mutant, cannot self-cleave; scale: DMSO 0, 5 µM enzyme 100 | activation, % at 8.5 µM | 0.093% of 330,000 active;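 active means percent activation above the screen-wide mean plus 3 SD, cut at about 25% in these data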
#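 Detection: p-Nitroaniline absorbance at 405 nm, read at 0 and 120 min; system: Uncleavable procaspase-7 mutant enzyme; evaluation: % activation from two-timepoint absorbance difference, scaled to controls; times: 1 h enzyme–compound preincubation and 2 h substrate reaction, both 25 °C; buffer or medium: Zinc-free HEPES pH 7.4 with 300 mM NaCl, 0.01% Triton X-100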
# HGIII-sPLA2 inh: human group III sPLA2 inhibitors, primary screen, biochemical, QFRET, BODIPY PC-A2 liposome substrate; Group 3 secretory phospholipase A2 (Homo sapiens), Q9NZ20; 0.56% of 370,000 active; inhibition, % at 12.2 µM; QFRET BODIPY PC-A2 liposome hydrolysis, fluorescence;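 active means inhibition above mean plus 3 SD of compounds lying within the high and low control bounds, cut at about 19% in these data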
# PLCg1 inh: PLC-gamma1 enzyme inhibitors, primary screen, biochemical, fluorescence, purified enzyme. 1-phosphatidylinositol 4,5-bisphosphate phosphodiesterase gamma-1 (Homo sapiens), P19174. fluorogenic substrate. inhibition, % at 12.2 µM. 0.84% of 370,000 active. AID 720700, 2013; in the data active means inhibition above about 9.5%
# procasp3 activ: activators of human procaspase-3 D3A mutant, primary screen, biochemical, absorbance, PC-3 D3A mutant, single concentration | activation, % at 8.5 µM | recombinant procaspase-3 D3A, Ac-DEVD-pNA absorbance 405 nm | AID 463141, 2010 | Caspase-3 (Homo sapiens), P42574 | 0.11% of 330,000 active;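 active means activation above the mean of all tested compounds plus 3 SD, cut at about 21% in these data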
#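 assay system = Procaspase-3 D3A mutant | signal = absorbance at 405 nm, 0 and 120 min | times = 1 h preincubation plus 2 h reaction at 25 °C | repeats = single replicate | read-out = % activation between DMSO and enzyme-spiked controls | medium = Zinc-free HEPES saline buffer with Triton X-100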
# Arr AP2 block: inhibitors of beta-arrestin/AP2 binding, primary screen, biochemical, GPCR trafficking, flow cytometry; AID 504490, 2011; beta-arrestin 1 C-terminal peptide binding to AP2 beta2-adaptin appendage (human); 0.31% of 340,000 active; inhibition, % at 10 µM; FITC-arrestin peptide / GST-AP2 beads; AP2 beta2 appendage carries R879A mutation;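 active means inhibition above a set limit, near 3 SD of compounds lacking own fluorescence, cut at about 54% in these data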
#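 System: GST-tagged AP2 beta2-adaptin appendage (R879A) on 4 µm glutathione beads / Reagent: FITC-arrestin peptide, 50 nM / Detection: HyperCyt-sampled flow cytometry, FL1 channel, ex 488/em 535 nm / Timing: 12 min plus 1 h, RT / Buffer or medium: PBS plus Tween 20 (0.05%) and BSA (0.1%)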
# PLC-beta3 inh: human PLC-beta3 inhibitors, primary screen, biochemical, fluorescence; Purified PLC-beta3, fluorogenic substrate; inhibition, % at 12.2 µM; 0.18% of 370,000 active; AID 720704, 2013; in the data active means inhibition above about 11%
# PC3 dual counter: procaspase-3 activators, counter-screen for dual procaspase-3/7 activator project, biochemical, absorbance, PC-3 D3A mutant, human; shares compounds with procasp7 counter; recombinant PC-3 D3A, Ac-DEVD-pNA absorbance 405 nm; aspartates 9, 28, 175 changed to alanine; 100% = enzyme control; activation, % at 8.5 µM; 290 tested, under 10 active;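 active means mean percent activation across triplicates above a set limit taken from the earlier primary procaspase-3 screen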
# Procasp7 act: activation of procaspase-7 enzyme – biochemical, absorbance, human, dual procaspase-3/-7 activator project, confirmation | shares compounds with procasp7 counter | recombinant procaspase-7, Ac-DEVD-pNA absorbance 405 nm; D23A/D198A/D206A mutant that cannot self-cleave | activation, % at 8.5 µM | 290 tested, under 10 active | AID 493115, 2011;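 active means mean activation above a set limit carried over from the earlier primary screen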
# Numbers stand for hits; . = inactive; / = no result shown.
SMILES,procasp7 counter,HGIII-sPLA2 inh,PLCg1 inh,procasp3 activ,Arr AP2 block,PLC-beta3 inh,PC3 dual counter,Procasp7 act
COc1cc(/C=C2\C(=O)N(c3cccc(C(=O)O)c3)N=C2C)ccc1OCc1ccccc1,/,.,.,/,/,.,/,/
COc1ccc(CNC(=O)C2CCN(c3cc(C(=O)Nc4cccc(OC)c4)ccn3)CC2)cc1,52.9,.,.,.,.,.,.,.
COC(=O)C1=C(C)NC(C)=C(C(=O)OC)C1C(=O)OCCN1C(=O)c2ccccc2C1=O,44.4,.,.,.,.,.,.,.
O=C(c1ccco1)c1cc2c(ccc3ccccc32)oc1=O,26.1,.,.,.,.,.,.,.
CCOC(=O)Cc1csc(NC(=S)NC(=O)CC(C)C)n1,.,.,.,.,.,.,/,/
CCC(CC)c1nnc(NC(=O)c2ccc(S(=O)(=O)N3CCc4ccccc4C3)cc2)s1,.,.,.,.,.,.,/,/
O=C(CSc1nnc(-c2ccncc2)n1-c1ccccc1)Nc1ccc2c(c1)OCCO2,/,.,.,/,/,.,/,/
N#Cc1ccc(/C=C2\CC3(OC(=O)c4ccccc4)CCCN2C3)cc1 (stereo not drawn),/,.,.,/,/,.,/,/
CCn1cnc2c1c(=O)[nH]c(=O)n2Cc1ccccc1,.,/,/,.,.,/,/,/
CCCCNC(=O)C1(C)CCN1Cc1ccc(C#N)cc1 (stereo not drawn),/,.,.,/,/,.,/,/
COc1ccc(CC2C(=O)OC(C)(C)OC2=O)cc1,.,.,.,.,.,.,/,/
COC(=O)C[C@@H]1CC[C@@H]2[C@H](COc3ccc(NC(=O)c4ccc5c(c4)OCO5)cc3C(=O)N2C)O1,/,.,.,/,/,.,/,/
O=C(O)c1cc2c(ncc3c(=O)n(-c4ccccc4)[nH]c32)s1,/,.,.,/,/,.,/,/
COc1ccc(S(=O)(=O)NC2CCCC2)cc1Br,.,.,.,.,.,.,/,/
CCOc1cccc(OCCOc2ccc(C(=O)c3ccccc3)cc2)c1,25.9,.,.,.,.,.,.,.
COc1ccc(-c2cc(C(F)F)n3ncc(C(=O)N4CCc5ccccc5C4)c3n2)cc1,26.3,.,.,.,.,.,.,.
COc1cccc(NC(=O)c2ccnc(N3CCC(C(=O)NCc4cc(OC)ccc4OC)CC3)c2)c1,33.5,/,/,.,.,/,.,.
O=C(O)c1cccc(N2C(=O)C=CC2=O)c1,/,.,.,/,/,.,/,/
O=C(Cc1cc(=O)oc2cc(O)ccc12)NC(Cc1ccc(Cl)cc1)C(=O)O (stereo not drawn),26.9,.,.,.,.,.,.,.
CC(C)CNS(=O)(=O)c1ccc(CCC(=O)N2CCC(C(N)=O)CC2)cc1,.,.,.,.,.,.,/,/
COc1ccc(/C=C2\SC(=S)N(CCCC(=O)NNC(=O)c3ccccc3O)C2=O)cc1,.,.,.,.,.,.,/,/
